The whole screen tested about 2,500 compounds, of which about 460 (18%) were called active. Not all results are given here. Values without a mark were called inactive.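 Rule for the calls: active = mean activation above a cutoff of low control average plus 3 SD from the earlier screen (cut at about 12% in these data); inactive = the rest.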
assay: IANBD-channel fluorescence artefacts in buffer – biochemical, artefact control for cardiac RTF calcium sensitizer project, confirmation (AID 504382); conditions: IANBD fluorescence interference counterscreen, EC20 Ca2+, at 7.2 µM, stronger effect = higher value, scaled: EC20 calcium 0, EC100 calcium 100
Summary of the method: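 Doses – one dose of 7.2 µM, 0.7% DMSO · Buffer or medium – MOPS/KCl/MgCl2/EGTA/NTA/DTT buffer, pH 7.2 · Probe or stimulus – Ca2+ fixed at EC20, 0.472 mM · Measured by – fluorescence intensity, excitation 480 nm, emission 540 nm · Read-out – fluorescence interference versus control range · Timing – 15 min compound exposure at 25 °C · Replication – triplicate wells per compound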

Row | SMILES | fluorescence artifact activation
1 | COc1ccc2[nH]c(C)c(CCN(Cc3cccs3)C(=S)Nc3ccc(F)cc3)c2c1 | 1.01%
2 | COc1cc(NC(=O)C2CCCCN2)ccc1OCC(C)C (stereo not given) | 2.06%
3 | CCOc1cc(/C=C2\N=C(SC(C)C(N)=O)N(c3ccc(OC(F)F)cc3)C2=O)ccc1O (stereo not given) | 3.79%
4 | COC(=O)c1ccc(CS(=O)(=O)c2ccc(F)cc2)o1 | 0.08%
5 | O=C(Nc1ccc(N2CCN(C(=O)c3ccco3)CC2)cc1)c1ccc(F)cc1 | 0.11%
6 | CCOc1ccc(NC(=O)C2CC(=O)N=C(N)S2)cc1 (stereo not given) | 0.11%
7 | Nc1ccc2c3c(cccc13)CC2 | 0.07%
8 | Cc1ccc(NC(=O)CO/N=C/c2ccc(N(C)C)cc2)cc1 | 0.03%
9 | O=c1oc2ccccc2cc1-c1ccc(O)cc1O | 30.6% (active)
10 | CC(C)(C)c1cc(NCc2ccccn2)n2ncc(-c3ccc(Cl)cc3)c2n1 | 0.93%
11 | O=C(NCc1ccco1)c1cccc2c1C(=O)c1ccc(N3CCCC3)cc1S2(=O)=O | 0.41%
12 | CN1CC=C2C(C#N)=C(N)C(C#N)(C#N)C(CCc3ccccc3)C2C1 (stereo not given) | 12.7% (active)
13 | CCCCC1=CC2=C(c3ccco3)C(=O)C(C)(OC(=O)c3ccc(OC)cc3)C(=O)C2=CN1CCc1ccccn1 (stereo not given) | 5.57%
14 | Cc1cc(/C=C2\NC(=S)N(C)C2=O)ccc1N1CCCC1 | 2.17%
15 | O=C1CCC/C(=N/NC(=O)c2sc3ccccc3c2Cl)C1 | 0.36%
16 | S=C1NC2=C(CCCC2=C2SCCCS2)C(c2ccccc2)N1 (stereo not given) | 0.29%
17 | N#C/C(=C/c1ccc(N2CCCCC2)o1)C(=O)NCCc1c[nH]c2ccccc12 | 12.8% (active)
18 | COc1ccc(/C(C)=N/N2C(=O)c3ccccc3NC2c2ccc(O)c(OC)c2)cc1 (stereo not given) | 0.69%
19 | CCc1ccc(C(=O)NNc2cc(Cl)ccc2Cl)cc1 | 0.03%
20 | CCCN(CCC)S(=O)(=O)c1ccc(C(=O)OCCN2C(=O)c3cccc4c(N5CCOCC5)ccc(c34)C2=O)cc1 | 4.63%

Row | SMILES | fluorescence artifact activation
21 | CS(=O)(=O)c1ccc(C(=O)OCC(=O)Nc2cccnc2Cl)cc1[N+](=O)[O-] | 0%
22 | COc1cccc2c1C(=O)c1c(O)c3c(c(O)c1C2=O)CC(O)(C(C)=NNC(=O)c1ccc(Cl)c(Cl)c1)CC3OC1CC(N)C(O)C(C)O1 (stereo not given) | 0.12%
23 | CC1(C)CCN2CCC(C)(C)c3c(O)ccc1c32 | 11.3%
24 | C#CCOCCOCCOCCNc1nc(N2CCN(C(=O)Cn3cc(CCCCN)nn3)CC2)nc(N2CCN(C(=O)Cn3cc(CC(C)O)nn3)CC2)n1 (stereo not given) | -0.09%
25 | C[C@H](CO)N1C[C@H](C)[C@@H](CN(C)C(=O)Nc2ccc(F)cc2)Oc2ccc(NS(C)(=O)=O)cc2C1=O | 0.09%
26 | O=C(N/N=C/c1cccc([N+](=O)[O-])c1)c1cnccn1 | -0.02%
27 | COc1ccc(Br)cc1S(=O)(=O)Nc1ncccc1C | 24.7% (active)
28 | COc1ccc(S(=O)(=O)N(CC(C)C)C2CCS(=O)(=O)C2)cc1OC (stereo not given) | 2.69%
29 | CCOc1ccc(-n2c(SCC(=O)Nc3ccc(OC)cc3OC)nc3c(c2=O)SCC3)cc1 | 0.76%
30 | N#C/C(=C\c1ccc(N2CCCCC2)o1)C(=O)Nc1cccc(Br)c1 | 1.73%
31 | CCN(c1ccccc1)S(=O)(=O)c1ccc(OC)c(NC(=O)Cn2cnc3c2c(=O)n(C)c(=O)n3C)c1 | 0.38%
32 | Cc1cc(Cn2nc(C(=O)NCC3CC3)cc2-c2ccccc2)on1 | 0.04%
33 | Cc1cnc(C(=O)Nc2nnc(SCc3c(Cl)cccc3Cl)s2)cn1 | 1.18%
34 | Cc1cccc2cc3c(N)c(C(=O)N4CCc5ccccc54)sc3nc12 | -0.06%
35 | COc1ccc2noc3c2c1C(=O)c1ccccc1-3 | 0.01%
36 | CC(=O)NC(Cc1ccc(F)c(F)c1)C(=O)NC1CCN(S(=O)(=O)c2ccc(C)cc2)CC1 (stereo not given) | -0.07%
37 | Cc1ccc(N=Cc2sc(O)c3ccccc23)cc1 | 0%
38 | CCN(CC)c1ccc2c(c1)oc(=O)c1c(Cl)cc(=O)oc12 | 21.4% (active)
39 | O=C(Nc1ccccc1)C1=C[C@H](c2ccc3c(c2)OCO3)C[C@H](OCCCCO)O1 | 1.74%
40 | CCOC(=O)c1c(NC(=O)c2ccno2)c2cc([N+](=O)[O-])ccc2n1C | 0%

Row | SMILES | fluorescence artifact activation
41 | COC(=O)C1(C)NC(c2ccc(C)cc2)C2C(=O)N(c3ccc(F)cc3)C(=O)C21 (stereo not given) | 3.94%
42 | C=C1CCN(C(CC(C)C)C(=O)OC)S(=O)(=O)c2ccccc21 (stereo not given) | 0.08%
43 | CCN(CC)c1ccc(/C=C2\C(=N)N3N=C(CC(=O)N4CCOCC4)SC3=NC2=O)cc1 | 0.25%
44 | CCCN1C(=O)S/C(=C/c2ccc(N3CCOCC3)o2)C1=O | 31.7% (active)
45 | O=C(NC(=S)Nc1ccc2oc(=O)ccc2c1)c1ccco1 | 33.8% (active)
46 | CCN(CC)c1ccc(/C=C(/C#N)C(=O)NC(C)C)o1 | 0.06%
47 | CCOC(=O)N1CCC(Nc2cccc(SC)c2)CC1 | 97.8% (active)
48 | COc1cc(/C=C2\CC/C(=C\c3ccc(OCCO)c(OC)c3)C2=O)ccc1OCCO | 0.12%
49 | Cc1ccc2c(c1)c(/C=C/c1cc[n+](C)cc1)c(C)n2C | 1.43%
50 | O=C(NCc1cccc(C(F)(F)F)c1)c1cccc(S(=O)(=O)NCc2ccccc2)c1 | 0.02%
51 | COc1ccccc1N1C(C)=CC(=C(C#N)c2nc3ccccc3s2)C=C1C | 0.18%
52 | CCN(C(=O)CN1CCCc2cc(C)ccc21)c1c(N)n(Cc2ccccc2)c(=O)[nH]c1=O | 0.2%
53 | CCOC(=O)c1ccc(NC(=O)c2cc3c(C)nn(-c4ccccc4Cl)c3s2)s1 | 1.59%
54 | CSc1ccc(C2NC(=O)c3c(sc4c3CCN(C)C4)N2)cc1 (stereo not given) | 4.52%
55 | O=C(NC(=S)NCCN1CCOCC1)c1ccc(F)cc1 | 21.2% (active)
56 | O=C(NCc1ccco1)c1cccc2c1C(=O)c1ccc(N3CCC(Cc4ccccc4)CC3)cc1S2(=O)=O | 24.3% (active)
57 | C=CCOc1ccc(CNc2ccc3[nH]c(=O)[nH]c3c2)cc1OCC | 5.69%
58 | Fc1ccc(CN2CC[C@H]3C=CCc4cccc(c43)C2)cc1 | 52.5% (active)
59 | COc1ccc(NC(=O)Cc2ccccc2)cn1 | 0.04%
60 | O=C(O)CSc1ncnc2scc(-c3ccc(Br)cc3)c12 | 0.71%

— PubChem BioAssay AID504382 (The Scripps Research Institute Molecular Screening Center, 2011)
